Measured values as given in ChEMBL document CHEMBL2046422, “Structure-activity relationship of nonacidic quinazolinone inhibitors of human microsomal prostaglandin synthase 1 (mPGES 1)” (J Med Chem, 2012).

Columns and labels:
[1] = biological target: T1, Prostaglandin E synthase (Homo sapiens) (UniProt O14684); test: Inhibition of mPGES-1 derived from IL1beta and TNFalpha stimulated human HeLa cells microsomal fraction using PGH2 as substrate at 1 uM preincubated for 30 mins prior to substrate addition measured after 1 min by LC-MS/MS analysis relative to control
T1 sequence (whole entry): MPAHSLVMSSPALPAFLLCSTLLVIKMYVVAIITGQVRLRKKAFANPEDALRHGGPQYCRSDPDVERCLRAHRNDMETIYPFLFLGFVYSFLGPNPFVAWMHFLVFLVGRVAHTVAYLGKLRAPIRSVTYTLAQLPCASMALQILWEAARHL
Outline: (§1)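 Microsomes were pelleted by ultracentrifugation and resuspended in buffer with 2.5 mM GSH; protein was measured by Bradford. PGE₂ was read by LC-MS/MS after solid-phase extraction with deuterated standards; n ≥ 3.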

Prostaglandin E synthase = biological target: T2, Prostaglandin E synthase (Homo sapiens, UniProt O14684); test: Inhibition of mPGES-1 derived from IL1beta and TNFalpha stimulated human HeLa cells microsomal fraction using PGH2 as substrate preincubated for 30 mins prior to substrate addition measured after 1 min by LC-MS/MS analysis
T2 sequence (O14684 whole entry): T1 sequence (whole entry)
Outline: as §1, with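 “Bradford. Screening used 1 μM final compound, and IC₅₀ (95% CI) came from increasing concentrations.” for “Bradford.”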

[2] = biological target: T3, Prostaglandin E synthase (Mus musculus) (UniProt Q9JM51); test: Inhibition of mPGES-1 derived from LPS stimulated mouse RAW264.7 cells microsomal fraction using PGH2 as substrate at 1 uM preincubated for 30 mins prior to substrate addition measured after 1 min by LC-MS/MS analysis relative to control
T3 sequence (whole entry): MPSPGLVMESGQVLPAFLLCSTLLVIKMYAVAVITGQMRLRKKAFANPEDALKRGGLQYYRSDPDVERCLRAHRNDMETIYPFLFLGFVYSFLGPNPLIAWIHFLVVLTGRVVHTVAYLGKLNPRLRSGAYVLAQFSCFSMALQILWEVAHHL
Outline: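 Microsomes came from RAW 264.7 cells stimulated with LPS for 16 h. They were prepared by sonication and ultracentrifugation in 0.1 M potassium phosphate, pH 7.4, with GSH and protease inhibitors, and resuspended with 2.5 mM GSH; protein was measured by Bradford. Compound was tested at the stated final concentration. PGE₂ was quantified by LC-MS/MS after solid-phase extraction with PGE₂-d₄/PGD₂-d₄ standards; SEM, n ≥ 3.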

[3] = biological target: T3, Prostaglandin E synthase (Mus musculus); test: Inhibition of mPGES-1 derived from LPS stimulated mouse NIH3T3 cells microsomal fraction using PGH2 as substrate at 1 uM preincubated for 30 mins prior to substrate addition measured after 1 min by LC-MS/MS analysis relative to control
[4] = biological target: T4, Prostaglandin G/H synthase 2 (Homo sapiens) (UniProt P35354); test: Inhibition of human recombinant COX2-mediated PGE2 synthesis using PGH2 as substrate at 1 uM by LC-MS/MS analysis relative to control
T4 sequence (whole entry): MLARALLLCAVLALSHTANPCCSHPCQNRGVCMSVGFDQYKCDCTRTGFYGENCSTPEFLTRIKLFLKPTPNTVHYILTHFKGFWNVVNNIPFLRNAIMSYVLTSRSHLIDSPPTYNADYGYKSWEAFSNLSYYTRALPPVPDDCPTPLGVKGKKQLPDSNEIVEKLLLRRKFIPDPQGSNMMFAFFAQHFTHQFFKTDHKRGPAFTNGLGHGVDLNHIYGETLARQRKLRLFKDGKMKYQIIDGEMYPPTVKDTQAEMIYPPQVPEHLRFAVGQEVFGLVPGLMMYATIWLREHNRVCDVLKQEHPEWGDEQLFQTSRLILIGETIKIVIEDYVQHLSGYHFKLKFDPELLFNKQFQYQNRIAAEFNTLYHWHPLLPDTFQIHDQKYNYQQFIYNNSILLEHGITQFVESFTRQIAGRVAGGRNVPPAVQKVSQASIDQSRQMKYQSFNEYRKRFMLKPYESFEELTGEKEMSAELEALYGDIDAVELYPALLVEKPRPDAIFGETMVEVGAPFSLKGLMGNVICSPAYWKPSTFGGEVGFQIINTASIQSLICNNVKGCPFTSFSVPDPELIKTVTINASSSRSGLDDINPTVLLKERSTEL
Outline: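 Direct enzyme test with a COX inhibitor screening kit, run per the kit protocol: COX-1 was ovine, COX-2 human recombinant. […] Prostaglandins were quantified by LC-MS/MS after solid-phase extraction. Mean of n ≥ 3.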

[5] = biological target: T1, Prostaglandin E synthase (Homo sapiens); test: Inhibition of mPGES-1 in IL1beta and TNFalpha-stimulated human HeLa cells assessed as PGE2 level after 24 hrs by LC-MS/MS analysis; type: cell-based
Outline: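 HeLa cells (2 × 10⁴) were grown 24 h at 37 °C. The medium was then replaced with IL-1β (1 ng/mL) + TNFα (5 ng/mL), or PBS for unstimulated controls, together with compound at 1, 10 or 100 μM, or DMSO, for 24 h at 37 °C. Supernatant PGE₂ was quantified by LC-MS/MS after solid-phase extraction with deuterated standards. Inhibition is percent of DMSO control corrected for unstimulated background, SEM, n ≥ 3.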

[6] = biological target: T5, 5-lipoxygenase/FLAP (Homo sapiens) (UniProt P09917+P20292); test: Inhibition of 5-lipoxygenase/FLAP in calcium ionophore-stimulated human whole blood assessed as residual 12(s)HETE level at 10 uM preincubated for 15 mins prior to calcium ionophore-stimulation measured after 15 mins by LC-MS/MS analysis; type: protein-complex assay
Outline: (§2)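 Heparinized human whole blood (500 μL) was preincubated with compound for 15 min at 37 °C. It was then stimulated with 20 μM calcium ionophore A23187 in autologous plasma for 15 min at 37 °C and chilled on ice for 5 min. Plasma was collected by centrifugation at 4 °C. Eicosanoids were recovered by liquid–liquid extraction with deuterated internal standards and quantified by LC-MS/MS (MRM). Levels are relative to vehicle-treated blood.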

[7] = biological target: T5, 5-lipoxygenase/FLAP (Homo sapiens); test: Inhibition of 5-lipoxygenase/FLAP in calcium ionophore-stimulated human whole blood assessed as 5(s)HETE level at 10 uM preincubated for 15 mins prior to calcium ionophore-stimulation measured after 15 mins by LC-MS/MS analysis; type: protein-complex assay; set-up: scale not given: the % may be the effect or the level left; outline: as §2
[8] = biological target: T5, 5-lipoxygenase/FLAP (Homo sapiens); test: Inhibition of 5-lipoxygenase/FLAP in calcium ionophore-stimulated human whole blood assessed as residual 15(s)HETE level at 10 uM preincubated for 15 mins prior to calcium ionophore-stimulation measured after 15 mins by LC-MS/MS analysis; type: protein-complex assay; outline: as §2
HeLa = test: Cytotoxicity against IL1beta and TNFalpha-stimulated human HeLa cells at 1 to 10 uM after 24 hrs by WST1 assay; type: cell-based
Outline: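 HeLa cells were seeded at 3 × 10³ per well and grown 24 h at 37 °C. They were then stimulated with IL-1β (1 ng/mL) + TNFα (5 ng/mL) while treated with compound at 1, 10 or 100 μM, or DMSO, for 24 h. WST-1 was added for 90–150 min and absorbance read at 450 nm against 620 nm. Viability is percent of DMSO control, SEM, n ≥ 3.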

Compound	inhibition [1] [%]	IC50 (Prostaglandin E synthase) [µM]	inhibition [2] [%]	inhibition [3] [%]	inhibition [4] [%]	inhibition [5]	Activity [6] [%]	Activity [7] [%]	Activity [8] [%]	Activity (HeLa)
CCCc1nc2ccc(NC(=O)c3ccccc3Cl)cc2c(=O)n1Cc1ccc(-c2ccccc2)cc1	74.2	0.22	11.8	20.3	5.8	Dose-dependent effect	110	74.8	94.2	Non-toxic
CCCc1nc2ccc(NC(=O)c3ccccc3Cl)cc2c(=O)n1Cc1ccc(-c2ccc(Cl)cc2)cc1	68.8		12.4	17.1	< 0	Dose-dependent effect	93.2	157	93.8	Non-toxic
CCCc1nc2ccc(NC(=O)c3ccccc3Cl)cc2c(=O)n1Cc1ccc(-c2cccc(OC)c2)cc1	71.5	0.21	15.3	4.6	2.5	Dose-dependent effect	85.5	67.8	80	Non-toxic

Now from value to compound, other results behind:

inhibition [1] [%]	IC50 (Prostaglandin E synthase) [µM]	inhibition [2] [%]	inhibition [3] [%]	inhibition [4] [%]	inhibition [5]	Activity [6] [%]	Activity [7] [%]	Activity [8] [%]	Compound	Activity (HeLa)
66.7	0.13	8.4	10.7	6.7	Dose-dependent effect	80	79	83.1	CCCc1nc2ccc(NC(=O)c3ccccc3Cl)cc2c(=O)n1Cc1ccc(-c2cccc(Cl)c2)cc1	
75.6	0.37	-8.7		< 0	Dose-dependent effect	123	92.1	111	CCCc1nc2ccc(NC(=O)c3c(F)cccc3Cl)cc2c(=O)n1Cc1cccc(Cl)c1	Non-toxic
63.1	0.26	6	0.9	< 0	Dose-dependent effect	88.9	74.4	83.4	CCCc1nc2ccc(NC(=O)c3ccccc3C)cc2c(=O)n1Cc1cccc(Cl)c1	Non-toxic
86.3	0.36	9.5	-0.8	< 0	Dose-dependent effect	92.8	92	90.3	CCCc1nc2ccc(NC(=O)c3ccccc3Cl)cc2c(=O)n1Cc1cccc(Cl)c1	Non-toxic
